Results: ChEMBL document CHEMBL4033790, “Design and Synthesis of Novel Deuterated Ligands Functionally Selective for the γ-Aminobutyric Acid Type A Receptor (GABAAR) α6 Subtype with Improved Metabolic Stability and Enhanced Bioavailability” (J Med Chem, 2018)
Converted amounts (≈) assume the structure as drawn. One block for each compound: values may come before it. The source made the active and inactive calls. No cut-off for these calls is given here.

Assays:
Liver [1] = experiment: Half life in human liver microsomes at 10 uM by LC-MS/MS analysis; format: ADME, microsome
Procedure, shortened: (§1)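 Compound at 10 μM final was preincubated 5 min at 37 °C with NADPH regenerating system in phosphate buffer, pH 7.4. Human or mouse liver microsomes (0.5 mg/mL protein) were added to start the reaction. Samples were taken at 0 (no microsomes) and 10–60 min and measured by LC-MS/MS against an internal standard. Half-life = 0.693/k, with k the slope of ln peak-area ratio versus time. Three experiments, each in duplicate.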

[2] = Metabolic stability in human liver microsomes assessed as parent compound remaining at 10 uM after 60 mins by LC-MS analysis; format: ADME, microsome; settings: read-out: Stability
Procedure, shortened: (§2)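 The 60 min samples of the microsomal incubation (10 μM compound, human or mouse liver microsomes at 0.5 mg/mL, NADPH regenerating system, 37 °C) were analysed by LC-MS. Detection used SIM mode with dual ESI/APCI ionization, calibrated to the retention times and masses of the parent and its O-demethylated metabolites. Peak intensities were measured.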

[3] = Metabolic stability in mouse liver microsomes assessed as parent compound remaining at 10 uM after 60 mins by LC-MS analysis; format: ADME, microsome; settings: read-out: Stability; procedure, shortened: as §2
[4] = Drug metabolism in human liver microsomes assessed as CYP450 mediated-O-demethylated 7-hydroxy-2-(4-hydroxyphenyl)-2H-pyrazolo[4,3-c]quinolin-3(5H)-one metabolite formation after 60 mins by LC-MS analysis; format: ADME; settings: 1 h
Procedure, shortened: (§3)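 The 60-min samples from the human or mouse liver microsome incubations (10 µM compound, 0.5 mg/mL protein, NADPH regenerating system, 37 °C, pH 7.4) were run on LC-MS in SIM mode with dual ESI/APCI ionization. The method was calibrated to each component's retention time and mass, and the peak intensities of the parent and O-demethylated metabolites were measured.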

[5] = Drug metabolism in mouse liver microsomes assessed as CYP450 mediated-O-demethylated 7-hydroxy-2-(4-hydroxyphenyl)-2H-pyrazolo[4,3-c]quinolin-3(5H)-one metabolite formation after 60 mins by LC-MS analysis; format: ADME; settings: 1 h; procedure, shortened: as §3
[6] = Drug metabolism in human liver microsomes assessed as CYP450 mediated-O-demethylated 2-(4-hydroxyphenyl)-7-(trideuteriomethoxy)-5H-pyrazolo[4,3-c]quinolin-3-one metabolite formation after 60 mins by LC-MS analysis; format: ADME; settings: 1 h; procedure, shortened: as §3
[7] = Drug metabolism in human liver microsomes assessed as CYP450 mediated-O-demethylated 7-hydroxy-2-(4-methoxyphenyl)-2H-pyrazolo[4,3-c]quinolin-3(5H)-one metabolite formation after 60 mins by LC-MS analysis; format: ADME; settings: 1 h; procedure, shortened: as §3
[8] = Drug metabolism in mouse liver microsomes assessed as CYP450 mediated-O-demethylated 2-(4-hydroxyphenyl)-7-(trideuteriomethoxy)-5H-pyrazolo[4,3-c]quinolin-3-one metabolite formation after 60 mins by LC-MS analysis; format: ADME; settings: 1 h; procedure, shortened: as §3
[9] = Drug metabolism in mouse liver microsomes assessed as CYP450 mediated-O-demethylated 7-hydroxy-2-(4-methoxyphenyl)-2H-pyrazolo[4,3-c]quinolin-3(5H)-one metabolite formation after 60 mins by LC-MS analysis; format: ADME; settings: 1 h; procedure, shortened: as §3
HEK-293T = experiment: Cytotoxicity against HEK293T cells assessed as reduction in cell viability up to 400 uM after 48 hrs by CellTiter-Glo assay; format: cell-based; settings: human
Procedure, shortened: (§4)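 HEK293T and HepG2 cells grown in high-glucose DMEM with non-essential amino acids, 10 mM HEPES, penicillin/streptomycin and 10% heat-inactivated FBS. Cells were harvested with trypsin and plated; compound was pin-transferred 3 h later. Incubation was 48 h, then CellTiter-Glo luminescence was read. Controls were DMSO (negative) and a cytotoxic aminoketone (positive). Quadruplicates, three independent runs, normalized to controls, nonlinear regression.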

HepG2 = experiment: Cytotoxicity against human HepG2 cells assessed as reduction in cell viability up to 400 uM after 48 hrs by CellTiter-Glo assay; format: cell-based; settings: hepg2, 48 h; procedure, shortened: as §4
Mus musculus = experiment: Neurotoxicity in Swiss Webster mouse assessed as induction of motor impairment at 40 mg/kg administered via oral gavage measured after 10 to 60 mins by rotarod method; format: toxicity, organism-based; settings: in vivo
Procedure, shortened: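 Female mice were given a single oral gavage dose of 40 mg/kg, either in 50% PBS/40% propylene glycol/10% DMSO or, for poorly soluble compounds, in 2% polyethylene glycol plus 2.5% hydroxymethyl cellulose. Rotarod performance was tested 10, 30 and 60 min after dosing, with diazepam 5 mg/kg as positive control.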

[10] = Cmax in Wistar rat plasma at 10 mg/kg, ip administered as single dose measured at 5 to 720 mins post dose by HPLC-MS/MS analysis; format: ADME, organism-based; parameters: dose 10 mg/kg, route intraperitoneal
Procedure, shortened: (§5)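 Male Wistar rats (250-350 g) given a single 10 mg/kg i.p. dose of a 5 mg/ml suspension in 85% distilled water, 14% propylene glycol, 1% Tween 80. Three rats per time point (5, 20, 60, 180, 720 min). Blood and brain were collected after sacrifice. Drug was recovered by solid phase extraction and quantified by HPLC-MS/MS.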

[11] = Tmax in Wistar rat plasma at 10 mg/kg, ip administered as single dose by HPLC-MS/MS analysis; format: ADME, organism-based
Procedure, shortened: (§6)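 Male Wistar rats (250–350 g) received a single i.p. dose of 10 mg/kg as a 5 mg/ml suspension in 85% water, 14% propylene glycol and 1% Tween 80. Three rats per time point were sacrificed at 5, 20, 60, 180 and 720 min for plasma and brain. Samples were cleaned up by solid-phase extraction and quantified by HPLC-MS/MS.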

[12] = AUC (0 to 12 hrs) in Wistar rat plasma at 10 mg/kg, ip administered as single dose by HPLC-MS/MS analysis; format: ADME, organism-based; parameters: time < 12 hr, dose 10 mg/kg, route intraperitoneal
[13] = Terminal elimination half-life in Wistar rat plasma at 10 mg/kg, ip administered as single dose by HPLC-MS/MS analysis; format: ADME, organism-based; settings: read-out: beta t1/2 (converted); procedure, shortened: as §6
[14] = Cmax in Wistar rat brain at 10 mg/kg, ip administered as single dose measured at 5 to 720 mins post dose by HPLC-MS/MS analysis; format: ADME, organism-based; parameters: dose 10 mg/kg, route intraperitoneal; procedure, shortened: as §5
[15] = Tmax in Wistar rat brain at 10 mg/kg, ip administered as single dose by HPLC-MS/MS analysis; format: ADME, organism-based; procedure, shortened: as §6
Brain = experiment: AUC (0 to 12 hrs) in Wistar rat brain at 10 mg/kg, ip administered as single dose by HPLC-MS/MS analysis; format: ADME, organism-based; parameters: dose 10 mg/kg, time < 12 hr, route intraperitoneal; settings: in vivo
[16] = Terminal elimination half-life in Wistar rat brain at 10 mg/kg, ip administered as single dose by HPLC-MS/MS analysis; format: ADME, organism-based; settings: read-out: beta t1/2 (converted); procedure, shortened: as §6
[17] = Ratio of brain AUC (0 to t) to plasma AUC (0 to t), Kp of the compound in Wistar rat at 10 mg/kg, ip administered as single dose by HPLC-MS/MS analysis; format: ADME, organism-based
[18] = target: Voltage-gated inwardly rectifying potassium channel KCNH2 (Homo sapiens, UniProt Q12809); experiment: Displacement of [3H]-dofetilide from human ERG expressed in HEK cell membranes at >10 uM after 60 to 90 mins by scintillation counting
Voltage-gated inwardly rectifying potassium channel KCNH2, sequence (Q12809 whole entry): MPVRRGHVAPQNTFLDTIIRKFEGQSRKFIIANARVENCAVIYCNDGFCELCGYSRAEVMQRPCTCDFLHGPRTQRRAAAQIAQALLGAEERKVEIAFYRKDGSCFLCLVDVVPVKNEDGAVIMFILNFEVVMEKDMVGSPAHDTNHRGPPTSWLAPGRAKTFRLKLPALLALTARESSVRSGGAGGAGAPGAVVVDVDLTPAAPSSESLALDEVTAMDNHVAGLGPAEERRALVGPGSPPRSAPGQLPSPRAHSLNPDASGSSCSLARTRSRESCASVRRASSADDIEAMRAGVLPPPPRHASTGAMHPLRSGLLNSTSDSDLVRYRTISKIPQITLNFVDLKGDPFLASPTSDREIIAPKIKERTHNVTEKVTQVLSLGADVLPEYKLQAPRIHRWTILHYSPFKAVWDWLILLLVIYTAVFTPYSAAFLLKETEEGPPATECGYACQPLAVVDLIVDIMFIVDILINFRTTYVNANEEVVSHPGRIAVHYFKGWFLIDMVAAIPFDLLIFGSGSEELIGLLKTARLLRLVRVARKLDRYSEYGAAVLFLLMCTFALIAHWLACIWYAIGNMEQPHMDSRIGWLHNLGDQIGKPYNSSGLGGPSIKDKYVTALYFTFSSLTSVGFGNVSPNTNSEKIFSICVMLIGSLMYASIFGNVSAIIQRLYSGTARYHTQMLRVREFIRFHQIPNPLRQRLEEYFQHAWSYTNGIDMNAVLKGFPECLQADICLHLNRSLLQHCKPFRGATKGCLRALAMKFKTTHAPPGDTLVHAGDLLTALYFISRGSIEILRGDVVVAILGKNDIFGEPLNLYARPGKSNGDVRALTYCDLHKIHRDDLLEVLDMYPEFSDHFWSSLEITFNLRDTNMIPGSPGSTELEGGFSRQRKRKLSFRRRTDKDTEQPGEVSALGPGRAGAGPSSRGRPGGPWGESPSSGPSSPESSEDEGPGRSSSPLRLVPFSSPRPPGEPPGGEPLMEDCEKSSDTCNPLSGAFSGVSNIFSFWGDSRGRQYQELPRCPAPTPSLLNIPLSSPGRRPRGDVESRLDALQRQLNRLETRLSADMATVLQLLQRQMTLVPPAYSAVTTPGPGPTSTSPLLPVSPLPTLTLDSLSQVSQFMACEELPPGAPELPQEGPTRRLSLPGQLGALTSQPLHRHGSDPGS

Liver [19] = experiment: Half life in mouse liver microsomes at 10 uM by LC-MS/MS analysis; format: ADME, microsome; procedure, shortened: as §1
[20] = Aqueous solubility of the compound in DI water at pH 7 after 2 hrs by LC-MS analysis; format: physicochemical; settings: buffer, pH 7, 2 h
Procedure, shortened: (§7)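 10 mg compound dissolved in 2 mL DMAC; 10 μL of this added to 2 mL DI water (pH 7, sonicated) or 2 mL 0.01 M aq HCl (pH 2), held 2 h at 37 °C. Filtered through 0.45 micron filter, then quantified by LC-MS in SIM mode against calibration curves of standards in DMAC (n = 5); n=3.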

[21] = Solubility of the compound in 0.01M HCl at pH 2 after 2 hrs by LC-MS analysis; format: physicochemical; settings: buffer, pH 2, 2 h; procedure, shortened: as §7
Rattus norvegicus = organism: Rattus norvegicus; experiment: Displacement of [3H]-flunitrazepam from rat brain GABA-A receptor benzodiazepine site […] at 10 uM after 60 to 90 mins by scintillation counting; settings: tested as the 2H-labelled form
[22] = target: Delta-type opioid receptor (Homo sapiens) (UniProt P41143); experiment: Displacement of [3H]-DADLE from human recombinant DOR expressed in HEK293 cells at 10 uM after 60 to 90 mins by scintillation counting; format: cell-based; settings: tested as the 2H-labelled form
Delta-type opioid receptor (Homo sapiens), sequence (P41143 whole entry): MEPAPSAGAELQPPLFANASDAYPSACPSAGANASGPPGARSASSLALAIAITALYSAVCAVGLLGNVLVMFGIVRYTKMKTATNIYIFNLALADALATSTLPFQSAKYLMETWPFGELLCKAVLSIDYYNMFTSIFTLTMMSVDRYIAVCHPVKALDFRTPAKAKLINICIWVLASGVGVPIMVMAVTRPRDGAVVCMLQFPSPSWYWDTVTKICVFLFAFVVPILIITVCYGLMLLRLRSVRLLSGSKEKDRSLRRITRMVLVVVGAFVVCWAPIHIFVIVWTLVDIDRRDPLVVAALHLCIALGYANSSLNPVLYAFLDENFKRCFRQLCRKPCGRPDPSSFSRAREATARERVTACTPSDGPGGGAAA
Procedure, shortened: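 Primary single-concentration radioligand displacement screen run by the NIMH Psychoactive Drug Screening Program across a 46-target panel that includes hERG. The read-out is percent inhibition of specific radioligand binding. Any compound displacing more than 50% of radioligand went on to secondary binding assays to determine Ki.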

[23] = Drug level in mouse liver microsomes treated with 7-Bromo-2-(4-methoxy-d3-phenyl)-2,5-dihydro-3H-pyrazolo[4,3-c]quinolin-3-one after 60 mins by LC-MS analysis; format: ADME; settings: 1 h
[24] = Drug level in human liver microsomes treated with 7-Bromo-2-(4-methoxy-d3-phenyl)-2,5-dihydro-3H-pyrazolo[4,3-c]quinolin-3-one after 60 mins by LC-MS analysis; format: ADME; settings: 1 h

Structure (SMILES): [2H]C([2H])([2H])Oc1ccc2c3nn(-c4ccc(OC)cc4)c(=O)c-3c[nH]c2c1
t1/2 (Liver [1]): 11.1 h | remaining at 1 h, 10 µM [2]: 92% | remaining at 1 h, 10 µM [3]: 93.2% | Drug metabolism [4]: Metabolite_Detected | Drug metabolism [5]: Metabolite_Detected | Drug metabolism [6]: Metabolite_Detected | Drug metabolism [7]: Metabolite_Detected | Drug metabolism [8]: Metabolite_Detected | Drug metabolism [9]: Metabolite_Detected | Activity (HEK-293T): Non-Toxic | Activity (HepG2): Non-Toxic | Activity (Mus musculus): Non-Toxic | Cmax [10]: 3740 ng/mL | Tmax [11]: 1.67 h | AUC(0-t) at 12 h [12]: 25300 ng·h/mL | half-life [13]: 2.46 h | Cmax [14]: 657 ng/g | Tmax [15]: 2.11 h | AUC (Brain): 4125.92 ng·h/g | half-life [16]: 2.6 h | Kp [17]: 0.16 | inhibition (INH) [18]: Not Active

Structure (SMILES): COc1ccc(-n2nc3c4cc(Cl)ccc4[nH]cc-3c2=O)cc1
t1/2 (Liver [1]): 2.3 h | remaining at 1 h, 10 µM [2]: 72.5% | t1/2 (Liver [19]): 1.9 h | remaining at 1 h, 10 µM [3]: 69.2% | solubility [20]: 6.4 µM (≈ 2.08 µg/mL) | solubility [21]: 8.5 µM (≈ 2.77 µg/mL) | inhibition (Rattus norvegicus): Active | inhibition [22]: Active | Activity (Mus musculus): Non-Toxic

Drug metabolism [23]: Metabolite_Detected | Drug metabolism [24]: Metabolite_Detected
Structure (SMILES): O=c1c2c[nH]c3cc(Br)ccc3c-2nn1-c1ccc(O)cc1
